Measured values from ChEMBL document CHEMBL3399946, “Structure-activity relationships of substituted 1H-indole-2-carboxamides as CB1 receptor allosteric modulators” (Bioorg Med Chem, 2015).
pIC50: −log10 of the molar value.

Experiments:
Cannabinoid receptor 1 [1] = target: T1, Cannabinoid receptor 1 (Homo sapiens, UniProt P21554); experiment: Antagonist activity at human CB1 receptor expressed in CHO-RD-HGA16 cells assessed as inhibition of CP55940-induced calcium mobilization incubated for 15 mins prior to CP55940 addition by FLIPR assay; assay type: functional, cell-based
T1 sequence (P21554 whole entry): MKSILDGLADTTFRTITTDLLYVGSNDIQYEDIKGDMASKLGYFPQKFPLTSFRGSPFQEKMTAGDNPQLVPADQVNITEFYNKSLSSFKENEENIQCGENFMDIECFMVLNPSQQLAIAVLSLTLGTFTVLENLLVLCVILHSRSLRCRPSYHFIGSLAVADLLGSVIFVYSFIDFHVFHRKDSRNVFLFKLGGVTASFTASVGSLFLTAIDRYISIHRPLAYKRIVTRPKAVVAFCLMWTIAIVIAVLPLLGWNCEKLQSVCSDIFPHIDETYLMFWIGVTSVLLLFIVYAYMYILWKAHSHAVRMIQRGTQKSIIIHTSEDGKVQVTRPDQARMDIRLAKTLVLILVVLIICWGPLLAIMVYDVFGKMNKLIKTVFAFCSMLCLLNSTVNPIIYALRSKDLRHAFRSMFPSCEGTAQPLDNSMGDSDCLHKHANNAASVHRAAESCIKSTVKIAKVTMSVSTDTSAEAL

Cannabinoid receptor 1 [2] = target: T1, Cannabinoid receptor 1; experiment: Agonist activity at human CB1 receptor expressed in CHO-RD-HGA16 cells at 10 uM after 15 mins by FLIPR assay relative to CP55940; assay type: cell-based
Procedure, shortened: (§1)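 Stably transfected CHO-RD-HGA16 cells (human CB1, or CB2 for line 2) seeded the day before (CB1 25,000, CB2 30,000 cells/well), cultured overnight at 37°C, 5% CO2. Loaded 45 min at 37°C with Calcium 5 dye in HBSS/20 mM HEPES/2.5 mM probenecid, pH 7.4.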

[3] = target: Cannabinoid receptor 2 (Homo sapiens) (UniProt P34972); experiment: Agonist activity at human CB2 receptor expressed in CHO-RD-HGA16 cells at 10 uM after 15 mins by FLIPR assay relative to CP55940; assay type: cell-based; procedure, shortened: as §1
Cannabinoid receptor 2 (Homo sapiens), sequence (P34972 whole entry): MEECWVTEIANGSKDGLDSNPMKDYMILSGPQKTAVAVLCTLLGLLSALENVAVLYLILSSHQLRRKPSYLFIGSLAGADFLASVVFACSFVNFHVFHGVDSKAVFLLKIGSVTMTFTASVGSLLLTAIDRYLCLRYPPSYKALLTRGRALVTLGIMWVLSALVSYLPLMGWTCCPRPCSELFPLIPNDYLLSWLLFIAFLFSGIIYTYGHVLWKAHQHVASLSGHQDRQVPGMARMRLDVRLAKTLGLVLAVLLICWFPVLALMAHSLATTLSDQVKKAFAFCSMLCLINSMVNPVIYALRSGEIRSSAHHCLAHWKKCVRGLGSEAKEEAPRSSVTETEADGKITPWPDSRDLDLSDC

[4] = target: Cannabinoid receptor 2 (Homo sapiens) (UniProt P34972); experiment: Antagonist activity at human CB2 receptor expressed in CHO-RD-HGA16 cells assessed as inhibition of CP55940-induced calcium mobilization at 10 uM incubated for 15 mins prior to CP55940 addition by FLIPR assay; assay type: functional, cell-based
Cannabinoid receptor 1 [5] = target: T1, Cannabinoid receptor 1; experiment: Allosteric modulation of human CB1 receptor expressed in CHO-RD-HGA16 cells assessed as reduction of CP55940 Emax by calcium mobilization assay; assay type: functional, cell-based
Procedure, shortened: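 CB1-expressing CHO-RD-HGA16 cells seeded at 25,000/well the previous day and loaded with Calcium 5 dye for 45 min at 37°C (HBSS, 20 mM HEPES, 2.5 mM probenecid, pH 7.4). Pretreated 15 min at 37°C with a single concentration of test compound, then serial dilutions of CP55,940 added on FLIPR Tetra. Fluorescence plotted against agonist concentration.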

pIC50 (Cannabinoid receptor 1 [1]) | Activity (Cannabinoid receptor 1 [2]) [%] | Activity [3] [%] | inhibition [4] [%] | Activity (Cannabinoid receptor 1 [5]) | Compound
6.50 | < 30 | < 30 | – | – | CCN(CC)c1ccc(CCNC(=O)c2cc3cc(F)ccc3[nH]2)cc1
< 5.00 | < 30 | < 30 | -3.3 | – | CCc1c(C(=O)NCCc2ccc(NC(C)=O)cc2)[nH]c2ccc(Cl)cc12
5.74 | < 30 | < 30 | – | – | CCCN(CCC)c1ccc(CCNC(=O)c2[nH]c3ccc(Cl)cc3c2CC)cc1
5.59 | < 30 | < 30 | – | – | CCc1c(C(=O)NCCc2ccc(OC)cc2)[nH]c2ccc(Cl)cc12
6.32 | < 30 | < 30 | – | – | CCc1c(C(=O)NCCc2ccc(N(CC)CC)cc2)[nH]c2ccc(Cl)cc12
6.82 | < 30 | < 30 | – | – | CCN(CC)c1ccc(CCNC(=O)c2[nH]c3ccc(F)cc3c2C)cc1
< 5.00 | – | – | -3.7 | – | CCc1c(C(=O)NCCc2cccc(N(C)C)c2)[nH]c2ccc(Cl)cc12
< 5.00 | < 30 | < 30 | – | – | CCc1c(C(=O)N2CCN(c3ccccc3)CC2)[nH]c2ccc(Cl)cc12
< 5.00 | < 30 | < 30 | -7 | – | CCc1c(C(=O)NCCc2ccc(OC)c(O)c2)[nH]c2ccc(Cl)cc12
5.36 | < 30 | < 30 | 25.8 | – | CCc1c(C(=O)NCCc2ccc3c(c2)OCO3)[nH]c2ccc(Cl)cc12
6.08 | < 30 | < 30 | 24.8 | – | CCc1c(C(=O)NCCc2cccc(Cl)c2)[nH]c2ccc(Cl)cc12
6.55 | < 30 | < 30 | -8.2 | – | Cc1c(C(=O)NCCc2ccc(N3CCCCC3)cc2)[nH]c2ccc(F)cc12
5.66 | < 30 | < 30 | -3.2 | – | CCc1c(C(=O)NCCc2ccc(Cl)c(Cl)c2)[nH]c2ccc(Cl)cc12
5.44 | < 30 | < 30 | – | – | CCCCCCNc1ccc(CCNC(=O)c2[nH]c3ccc(Cl)cc3c2CC)cc1
5.68 | < 30 | < 30 | -6 | – | CCc1c(C(=O)NCCc2cccc(OC)c2)[nH]c2ccc(Cl)cc12
6.22 | < 30 | < 30 | – | – | CCc1c(C(=O)NCCc2ccc(N3CCCCC3)cc2)[nH]c2ccc(F)cc12

pIC50 (Cannabinoid receptor 1 [1]) | Activity (Cannabinoid receptor 1 [2]) [%] | Activity [3] [%] | inhibition [4] [%] | Activity (Cannabinoid receptor 1 [5]) | Compound
5.24 | < 30 | < 30 | 28.5 | – | CCc1c(C(=O)NCCc2ccccc2Cl)[nH]c2ccc(Cl)cc12
< 5.00 | < 30 | < 30 | – | – | CCc1c(C(=O)Nc2cccc(-c3cccc(N(C)C)n3)c2)[nH]c2ccc(Cl)cc12
5.61 | < 30 | < 30 | – | – | CCc1c(C(=O)NCCc2ccc(C(C)(C)C)cc2)[nH]c2ccc(Cl)cc12
6.10 | < 30 | < 30 | – | – | CCc1c(C(=O)NCCc2ccc(N(C)C)cc2)[nH]c2ccc(Cl)cc12
6.07 | < 30 | < 30 | – | Dose-dependent effect | CCc1c(C(=O)NCCc2ccc(N3CCCCC3)cc2)[nH]c2ccc(Cl)cc12
5.32 | < 30 | < 30 | -6.2 | – | CCc1c(C(=O)NC2CCN(Cc3ccccc3)C2)[nH]c2ccc(Cl)cc12 (configuration not stated)
6.69 | < 30 | < 30 | – | Dose-dependent effect | CCc1c(C(=O)NCCc2ccc(N(C)C)cc2)[nH]c2ccc(F)cc12
6.44 | < 30 | < 30 | – | – | CCc1c(C(=O)NCCc2ccc(N(CC)CC)cc2)[nH]c2ccc(F)cc12
< 5.00 | < 30 | < 30 | -0.1 | – | CCc1c(C(=O)NCCc2cccc(O)c2)[nH]c2ccc(Cl)cc12
5.60 | < 30 | < 30 | -4.8 | – | CCc1c(C(=O)NCCc2ccc(Cl)cc2)[nH]c2ccc(Cl)cc12
6.50 | < 30 | < 30 | 20.8 | – | O=C(NCCc1ccc(N2CCCCC2)cc1)c1cc2cc(F)ccc2[nH]1
7.10 | < 30 | < 30 | 0.7 | Dose-dependent effect | CCN(CC)c1ccc(CCNC(=O)c2cc3cc(Cl)ccc3[nH]2)cc1
< 5.00 | < 30 | < 30 | – | – | CCc1c(C(=O)N2CCN(c3ccc(Cl)cc3)CC2)[nH]c2ccc(Cl)cc12
< 5.00 | < 30 | < 30 | 1 | – | CCCCCC(=O)Nc1ccc(CCNC(=O)c2[nH]c3ccc(Cl)cc3c2CC)cc1
5.50 | < 30 | < 30 | -6.2 | – | CCc1c(C(=O)NCCc2ccccc2)[nH]c2ccc(Cl)cc12

Compound | pIC50 (Cannabinoid receptor 1 [1]) | Activity (Cannabinoid receptor 1 [2]) [%] | Activity [3] [%] | inhibition [4] [%] | Activity (Cannabinoid receptor 1 [5])
O=C(NCCc1ccc(N2CCCCC2)cc1)c1cc2cc(Cl)ccc2[nH]1 | 6.67 | < 30 | < 30 | 15 | –
CCCC(=O)Nc1ccc(CCNC(=O)c2[nH]c3ccc(Cl)cc3c2CC)cc1 | < 5.00 | < 30 | < 30 | 43 | –
CCc1c(C(=O)NCCc2ccc([N+](=O)[O-])cc2)[nH]c2ccc(Cl)cc12 | 5.24 | < 30 | < 30 | 34.8 | –
